Active and inactive are the calls of the source. The rule behind the calls is not given here.
Assays:
Staphylococcus aureus [1] = experiment: Antibacterial activity against methicillin-resistant Staphylococcus aureus assessed as reduction in microbial growth by two fold microdilution method; format: functional
Summary of the method: (§1)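 MIC determined by the standard two-fold broth micro-dilution assay, with norfloxacin and ciprofloxacin as reference agents.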

Staphylococcus aureus [2] = experiment: Antibacterial activity against Staphylococcus aureus assessed as reduction in microbial growth by two fold microdilution method; format: functional; summary of the method: as §1
Staphylococcus aureus [3] = experiment: Antibacterial activity against Staphylococcus aureus ATCC 25923 assessed as reduction in microbial growth by two fold microdilution method; format: functional
Staphylococcus aureus [4] = experiment: Antibacterial activity against Staphylococcus aureus ATCC 29213 assessed as reduction in microbial growth by two fold microdilution method; format: functional
Enterococcus faecalis = experiment: Antibacterial activity against Enterococcus faecalis assessed as reduction in microbial growth by two fold microdilution method; format: functional
Klebsiella pneumoniae [5] = experiment: Antibacterial activity against Klebsiella pneumonia assessed as reduction in microbial growth by two fold microdilution method; format: functional
Acinetobacter baumannii = experiment: Antibacterial activity against Acinetobacter baumannii assessed as reduction in microbial growth by two fold microdilution method; format: functional
Escherichia coli [6] = experiment: Antibacterial activity against Escherichia coli assessed as reduction in microbial growth by two fold microdilution method; format: functional
Escherichia coli [7] = experiment: Antibacterial activity against Escherichia coli ATCC 25922 assessed as reduction in microbial growth by two fold microdilution method; format: functional
Pseudomonas aeruginosa [8] = experiment: Antibacterial activity against Pseudomonas aeruginosa assessed as reduction in microbial growth by two fold microdilution method; format: functional
Pseudomonas aeruginosa [9] = experiment: Antibacterial activity against Pseudomonas aeruginosa ATCC 27853 assessed as reduction in microbial growth by two fold microdilution method; format: functional
Staphylococcus aureus [10] = experiment: Bactericidal activity against methicillin-resistant Staphylococcus aureus assessed as increase in sterilization rate at 2 ug/ml measured at 6 hrs by time kill assay; format: functional, organism-based; settings: dose 2.0 µg/ml
Summary of the method: (§2)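 Time-kill kinetics: MRSA exposed to the compound at several concentrations, with ciprofloxacin as positive control. Sterilization rate followed over time up to 6 h.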

Staphylococcus aureus [11] = experiment: Bactericidal activity against methicillin-resistant Staphylococcus aureus assessed as increase in sterilization rate at 4 ug/ml measured at 4 hrs by time kill assay; format: functional, organism-based; settings: dose 4.0 µg/ml; summary of the method: as §2
Klebsiella pneumoniae [12] = experiment: Synergistic antibacterial activity against Klebsiella pneumonia assessed as fractional inhibitory concentration index in presence of ciprofloxacin; format: functional
Escherichia coli [13] = experiment: Synergistic antibacterial activity against Escherichia coli assessed as fractional inhibitory concentration index in presence of ciprofloxacin; format: functional
Staphylococcus aureus [14] = experiment: Synergistic antibacterial activity against methicillin-resistant Staphylococcus aureus assessed as fractional inhibitory concentration index in presence of ciprofloxacin; format: functional
Summary of the method: (§3)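 MIC of the test compound and of ciprofloxacin determined alone and in combination against each strain. FIC index = (MIC of A combined / MIC of A alone) + (MIC of B combined / MIC of B alone). FIC index ≤0.5 scored synergy, >0.5–2 additivity, >2 antagonism.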

Staphylococcus aureus [15] = experiment: Additive antibacterial activity against Staphylococcus aureus ATCC 25923 assessed as fractional inhibitory concentration index in presence of ciprofloxacin; format: functional
Cell membrane [16] = experiment: Induction of membrane depolarization in methicillin-resistant Staphylococcus aureus at MIC by DiSC35 dye-based fluorescence assay; settings: TDE = time-dependent effect
Summary of the method: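 Cytoplasmic membrane potential of MRSA probed with the fluorescent dye diSC35. Cells treated at MIC, and fluorescence intensity recorded over time against untreated cells.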

Cell membrane [17] = experiment: Induction of inner membrane permeabilization in methicillin-resistant Staphylococcus aureus by propidium iodide staining based fluorescence microscopic analysis
Summary of the method: (§4)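 MRSA treated at 1–4 × MIC and stained with propidium iodide and calcein-AM. Fluorescence intensity measured on a spectrofluorimeter. Dual-stain cells imaged by fluorescence microscopy, scoring red (PI) and green (calcein) cells.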

Cell membrane [18] = experiment: Induction of inner membrane disruption in methicillin-resistant Staphylococcus aureus assessed as increase in red fluorescence intensity at 4 times MIC measured by calcein-AM dye based fluorescence analysis; summary of the method: as §4
Cell membrane [19] = experiment: Induction of inner membrane disruption in methicillin-resistant Staphylococcus aureus assessed as decrease in green fluorescence intensity at 4 times MIC measured by calcein-AM dye based fluorescence analysis; summary of the method: as §4
DNA [20] = experiment: Binding affinity to methicillin-resistant Staphylococcus aureus DNA assessed as maximum absorbance peak at 260 nm by UV spectroscopy; format: nucleic-acid assay
Summary of the method: (§5)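 Genomic DNA isolated from MRSA titrated with the compound. UV absorption spectra recorded in 1.0 cm quartz cells, and the binding constant derived from an equation and plot of the spectral data.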

[21] = target: T1, DNA gyrase (Staphylococcus aureus) (UniProt P0A0K8+P20831); experiment: Binding affinity to DNA gyrase in methicillin-resistant Staphylococcus aureus assessed as decrease in gyrB gene expression after 3 hrs by RT-PCR method
[22] = target: T1, DNA gyrase (Staphylococcus aureus); experiment: Binding affinity to DNA gyrase in methicillin-resistant Staphylococcus aureus assessed as decrease in femB gene expression after 3 hrs by RT-PCR method
[23] = target: T1, DNA gyrase (Staphylococcus aureus); experiment: Binding affinity to DNA gyrase in methicillin-resistant Staphylococcus aureus assessed as decrease in mecA gene expression after 3 hrs by RT-PCR method
[24] = Hemolytic activity in human RBC incubated for 4 hrs by microscopic analysis relative to control; format: ADME, cell-based, Erythrocyte; settings: red blood cells (erythrocytes), read-out: Activity
Summary of the method: (§6)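 Processed red blood cells incubated with various compound concentrations (multiples of MIC) for 4 h at 37 °C in PBS; 1% Triton X-100 as positive control, PBS blank, saline control; hemolysis rate determined and cell integrity inspected by microscopy.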

HEK-293T = experiment: Cytotoxicity against human HEK293T cells assessed as increase in cell survival incubated for 24 hrs by MTT assay relative to control; format: cell-based
Summary of the method: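 LO2 hepatocytes and 293T cells exposed to compound for 24 h; viability by colorimetric MTT proliferation assay, expressed as survival rate versus untreated cells.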

Staphylococcus aureus [25] = experiment: Antibacterial activity against methicillin-resistant Staphylococcus aureus assessed as reduction in bacterial growth at 20 to 140 ug/ml measured after 16 passages; format: functional, organism-based; settings: dose 20-140 µg/ml
Staphylococcus aureus [26] = experiment: Antibacterial activity against methicillin-resistant Staphylococcus aureus assessed as reduction in bacterial growth at 20 to 140 ug/ml measured after 16 passages in presence of ciprofloxacin; format: functional, organism-based; settings: dose 20-140 µg/ml
Klebsiella pneumoniae [27] = experiment: Antibacterial activity against Klebsiella pneumonia in presence of ciprofloxacin (reference value: 0.25 ug/ml); format: functional
Escherichia coli [28] = experiment: Antibacterial activity against Escherichia coli in presence of ciprofloxacin (reference value: 0.25 ug/ml); format: functional
Staphylococcus aureus [29] = experiment: Antibacterial activity against methicillin-resistant Staphylococcus aureus in presence of ciprofloxacin (reference value: 0.25 ug/ml); format: functional; summary of the method: as §3
Staphylococcus aureus [30] = experiment: Antibacterial activity against Staphylococcus aureus ATCC 25923 in presence of ciprofloxacin (reference value: 0.25 ug/ml); format: functional; summary of the method: as §3
DNA [31] = experiment: Binding affinity to methicillin-resistant Staphylococcus aureus DNA assessed as conformational changes in DNA duplex by UV spectroscopy; format: nucleic-acid assay; summary of the method: as §5
DNA [32] = experiment: Binding affinity to methicillin-resistant Staphylococcus aureus DNA assessed as compound-DNA complex formation by UV spectroscopy; format: nucleic-acid assay; summary of the method: as §5
DNA [33] = experiment: Competitive binding affinity to methicillin-resistant Staphylococcus aureus DNA assessed as DNA intercalation by AO staining based assay; format: nucleic-acid assay
Summary of the method: (§7)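 Competitive displacement on MRSA DNA, recorded by fluorescence in 1.0 cm quartz cells. For the AO–DNA complex, emission at 537 nm followed with increasing compound concentration. For the DAPI–DNA complex, DAPI fluorescence followed with increasing compound concentration.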

DNA [34] = experiment: Competitive binding affinity to methicillin-resistant Staphylococcus aureus DNA assessed as DNA intercalation by DAPI staining based assay; format: nucleic-acid assay; summary of the method: as §7
[35] = Hemolytic activity in human RBC at 64 times MIC incubated for 4 hrs by microscopic analysis relative to control; format: ADME, cell-based, Erythrocyte; settings: red blood cells (erythrocytes), read-out: Activity; summary of the method: as §6
Erythrocyte = experiment: Hemolytic activity in human RBC at 16 times MIC incubated for 4 hrs by microscopic analysis; format: ADME, cell-based; summary of the method: as §6
Cell membrane [36] = experiment: Induction of inner membrane permeabilization in methicillin-resistant Staphylococcus aureus assessed as decrease in fluorescence intensity at 4 times MIC measured by calcein-AM dye based fluorescence analysis

T1 sequence (P0A0K8 2-644 limits assumed): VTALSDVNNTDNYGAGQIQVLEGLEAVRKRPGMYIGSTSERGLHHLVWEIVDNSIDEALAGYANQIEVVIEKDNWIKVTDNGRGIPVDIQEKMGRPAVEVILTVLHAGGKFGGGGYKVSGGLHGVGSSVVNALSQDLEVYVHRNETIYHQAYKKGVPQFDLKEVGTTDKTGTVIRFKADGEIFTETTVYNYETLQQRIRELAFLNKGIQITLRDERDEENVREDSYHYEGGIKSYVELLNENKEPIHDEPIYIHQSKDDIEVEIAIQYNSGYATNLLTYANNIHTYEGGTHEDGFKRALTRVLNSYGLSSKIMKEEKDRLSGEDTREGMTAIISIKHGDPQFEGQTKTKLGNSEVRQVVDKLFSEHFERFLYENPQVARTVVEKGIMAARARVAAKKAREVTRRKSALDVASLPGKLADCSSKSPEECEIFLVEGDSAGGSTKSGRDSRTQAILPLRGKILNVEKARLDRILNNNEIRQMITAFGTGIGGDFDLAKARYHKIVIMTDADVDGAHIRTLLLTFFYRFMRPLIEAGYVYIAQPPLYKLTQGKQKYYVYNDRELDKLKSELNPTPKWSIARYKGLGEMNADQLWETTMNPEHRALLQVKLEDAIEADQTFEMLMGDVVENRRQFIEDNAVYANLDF
T1 sequence (P20831 whole entry partner): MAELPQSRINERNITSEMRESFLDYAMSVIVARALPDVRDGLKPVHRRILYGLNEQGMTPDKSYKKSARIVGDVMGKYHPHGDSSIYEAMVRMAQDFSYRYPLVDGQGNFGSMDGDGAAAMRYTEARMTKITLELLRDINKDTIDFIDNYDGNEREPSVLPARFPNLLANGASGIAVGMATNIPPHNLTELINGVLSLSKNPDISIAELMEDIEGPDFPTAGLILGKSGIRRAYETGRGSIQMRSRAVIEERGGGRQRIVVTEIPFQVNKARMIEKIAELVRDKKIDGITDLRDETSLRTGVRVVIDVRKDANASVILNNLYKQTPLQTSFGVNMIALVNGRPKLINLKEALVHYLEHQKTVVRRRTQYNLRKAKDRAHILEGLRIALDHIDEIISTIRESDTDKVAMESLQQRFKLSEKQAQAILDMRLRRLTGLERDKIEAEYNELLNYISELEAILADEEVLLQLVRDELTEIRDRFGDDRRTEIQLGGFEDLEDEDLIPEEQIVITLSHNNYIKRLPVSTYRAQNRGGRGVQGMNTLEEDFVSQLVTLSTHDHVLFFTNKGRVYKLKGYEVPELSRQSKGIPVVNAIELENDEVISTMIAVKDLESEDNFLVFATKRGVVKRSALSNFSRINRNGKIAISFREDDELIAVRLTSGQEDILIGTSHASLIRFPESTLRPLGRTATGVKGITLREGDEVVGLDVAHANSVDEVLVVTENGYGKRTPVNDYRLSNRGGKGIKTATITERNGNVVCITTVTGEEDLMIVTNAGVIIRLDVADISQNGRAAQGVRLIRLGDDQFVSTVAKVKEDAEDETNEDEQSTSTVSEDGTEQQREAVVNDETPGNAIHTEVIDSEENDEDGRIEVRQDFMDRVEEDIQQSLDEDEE

COC(=O)CO/N=C(\CN1CCN(c2cc3c(cc2F)c(=O)c(C(=O)O)cn3C2CC2)CC1)c1nccs1
MIC (Staphylococcus aureus [1]): 0.25 µg/mL
MIC (Staphylococcus aureus [2]): 0.25 µg/mL
MIC (Staphylococcus aureus [3]): 0.25 µg/mL
MIC (Staphylococcus aureus [4]): 0.25 µg/mL
MIC (Enterococcus faecalis): 0.25 µg/mL
MIC (Klebsiella pneumoniae [5]): 0.25 µg/mL
MIC (Acinetobacter baumannii): 0.25 µg/mL
MIC (Escherichia coli [6]): 1 µg/mL
MIC (Escherichia coli [7]): 0.25 µg/mL
MIC (Pseudomonas aeruginosa [8]): 0.25 µg/mL
MIC (Pseudomonas aeruginosa [9]): 0.25 µg/mL
Activity (Staphylococcus aureus [10]): Active
Activity (Staphylococcus aureus [11]): Active
FIC (Klebsiella pneumoniae [12]): 0.3125
FIC (Escherichia coli [13]): 0.3125
FIC (Staphylococcus aureus [14]): 0.5
FIC (Staphylococcus aureus [15]): 1.5
Activity (Cell membrane [16]): Tde
Activity (Cell membrane [17]): Dose-Dependent Effect
Activity (Cell membrane [18]): Active
Activity (Cell membrane [19]): Active
Activity (DNA [20]): Active
Activity [21]: Active
Activity [22]: Active
Activity [23]: inactive
hemolysis at 4 h [24]: < 3%
Activity (HEK-293T): > 90%
Activity (Staphylococcus aureus [25]): Active
Activity (Staphylococcus aureus [26]): inactive
MIC (Klebsiella pneumoniae [27]): 0.0625 µg/mL
MIC (Escherichia coli [28]): 0.0625 µg/mL
MIC (Staphylococcus aureus [29]): 0.125 µg/mL
MIC (Staphylococcus aureus [30]): 0.25 µg/mL
Activity (DNA [31]): Active
Activity (DNA [32]): Active
Activity (DNA [33]): Active
Activity (DNA [34]): Active
hemolysis at 4 h, 64 times MIC [35]: < 5%
Activity (Erythrocyte): Non-Toxic
Activity (Cell membrane [36]): Active

From ChEMBL document CHEMBL4813987, “Membrane active 7-thiazoxime quinolones as novel DNA binding agents to decrease the genes expression and exert potent anti-methicillin-resistant Staphylococcus aureus activity” (Eur J Med Chem, 2021)
